Measured values from ChEMBL document CHEMBL1143739, “SAR study of bicyclo[4.1.0]heptanes as melanin-concentrating hormone receptor R1 antagonists: taming hERG” (Bioorg Med Chem, 2007).
Active and inactive are the calls of the source. The calls are words filed in the database; no cut-off is given here.

Assays:
[1] = target: T1, hERG (KCNH2) (Homo sapiens, UniProt Q12809); assay: Inhibition of hERG expressed in CHO cells at […] by rubidium efflux assay; format: toxicity, cell-based; settings: CHO cells that express hERG
T1 sequence (Q12809 whole entry): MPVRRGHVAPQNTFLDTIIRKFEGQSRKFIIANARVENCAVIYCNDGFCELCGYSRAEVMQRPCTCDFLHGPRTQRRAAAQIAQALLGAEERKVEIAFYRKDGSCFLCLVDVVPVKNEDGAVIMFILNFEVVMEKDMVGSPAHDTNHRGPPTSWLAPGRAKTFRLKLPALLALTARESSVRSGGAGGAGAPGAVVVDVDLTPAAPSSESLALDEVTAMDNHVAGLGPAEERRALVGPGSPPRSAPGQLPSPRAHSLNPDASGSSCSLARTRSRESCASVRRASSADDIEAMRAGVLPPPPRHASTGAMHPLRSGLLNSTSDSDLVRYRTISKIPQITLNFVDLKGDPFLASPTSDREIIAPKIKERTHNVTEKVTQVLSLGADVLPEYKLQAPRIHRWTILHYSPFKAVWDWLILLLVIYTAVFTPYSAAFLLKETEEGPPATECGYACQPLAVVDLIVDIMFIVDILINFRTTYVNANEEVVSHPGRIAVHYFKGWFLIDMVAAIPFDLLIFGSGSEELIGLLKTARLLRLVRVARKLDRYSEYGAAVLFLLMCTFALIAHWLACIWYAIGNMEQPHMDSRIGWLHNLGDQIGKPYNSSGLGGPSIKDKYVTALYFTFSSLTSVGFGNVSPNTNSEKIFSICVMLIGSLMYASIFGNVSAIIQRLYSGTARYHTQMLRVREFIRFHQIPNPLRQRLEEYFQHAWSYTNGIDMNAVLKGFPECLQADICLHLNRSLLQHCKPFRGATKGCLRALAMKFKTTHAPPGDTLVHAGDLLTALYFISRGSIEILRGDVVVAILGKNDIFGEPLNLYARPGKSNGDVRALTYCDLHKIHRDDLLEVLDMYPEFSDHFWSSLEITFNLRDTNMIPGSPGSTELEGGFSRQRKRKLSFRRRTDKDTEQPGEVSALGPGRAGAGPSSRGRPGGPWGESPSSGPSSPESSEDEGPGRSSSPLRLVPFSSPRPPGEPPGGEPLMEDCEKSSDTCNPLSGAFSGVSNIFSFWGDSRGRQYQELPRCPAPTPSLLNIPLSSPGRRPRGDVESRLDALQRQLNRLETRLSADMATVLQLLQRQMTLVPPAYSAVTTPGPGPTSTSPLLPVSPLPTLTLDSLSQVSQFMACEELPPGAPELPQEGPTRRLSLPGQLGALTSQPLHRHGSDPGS

[2] = target: T1, hERG (KCNH2); assay: Inhibition of hERG expressed in CHO cells at 5 ug/mL by rubidium efflux assay; format: toxicity, cell-based; settings: CHO cells that express hERG
Procedure, shortened: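 hERG-CHO cells plated 24 h, then loaded 3 h in HEPES-buffered saline with 5.4 mM RbCl. Compound added and equilibrated 30 min at 37 °C. Cells washed three times in Rb-free saline (5.4 mM KCl), then depolarized 5 min with 45.4 mM KCl.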

[3] = target: Melanin-concentrating hormone receptor 1 (Mus musculus) (UniProt Q8JZL2); assay: Ex vivo displacement of [125I]S36057 binding from mouse brain MCHR1 at 30 mg/kg, po after 6 hrs; format: functional, organism-based; set-up: dose 30 mg/kg
Chain of Melanin-concentrating hormone receptor 1 (Mus musculus) (Q8JZL2 whole entry): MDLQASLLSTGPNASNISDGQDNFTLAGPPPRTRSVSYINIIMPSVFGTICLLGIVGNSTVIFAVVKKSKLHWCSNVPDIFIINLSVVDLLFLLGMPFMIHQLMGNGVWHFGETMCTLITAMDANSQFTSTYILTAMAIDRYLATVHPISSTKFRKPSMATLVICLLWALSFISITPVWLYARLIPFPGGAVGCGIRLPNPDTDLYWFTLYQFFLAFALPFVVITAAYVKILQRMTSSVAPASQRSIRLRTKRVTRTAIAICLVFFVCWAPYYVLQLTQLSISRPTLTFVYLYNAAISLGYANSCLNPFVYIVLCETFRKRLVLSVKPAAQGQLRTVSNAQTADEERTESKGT

[4] = target: Melanin-concentrating hormone receptor 1 (Mus musculus) (UniProt Q8JZL2); assay: Ex vivo displacement of [125I]S36057 binding from mouse brain MCHR1 at 30 mg/kg, po after 24 hrs; format: functional, organism-based; set-up: dose 30 mg/kg
[5] = target: Melanin-concentrating hormone receptor 1 (Homo sapiens, UniProt Q99705); assay: Displacement of [125I]MCH from MCHR1 expressed in CHO cells; format: cell-based
Chain of Melanin-concentrating hormone receptor 1 (Q99705 whole entry): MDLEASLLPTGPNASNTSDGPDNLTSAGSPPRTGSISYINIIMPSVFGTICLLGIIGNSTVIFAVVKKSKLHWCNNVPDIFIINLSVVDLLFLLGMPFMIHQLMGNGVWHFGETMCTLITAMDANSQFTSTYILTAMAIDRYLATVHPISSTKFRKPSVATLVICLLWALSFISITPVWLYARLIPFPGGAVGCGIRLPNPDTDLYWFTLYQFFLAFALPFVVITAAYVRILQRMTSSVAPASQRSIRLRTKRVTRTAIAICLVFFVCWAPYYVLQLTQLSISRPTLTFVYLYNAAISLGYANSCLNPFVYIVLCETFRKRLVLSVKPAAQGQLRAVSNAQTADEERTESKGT
Procedure, shortened: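 Human MCH R1, CHO cell membranes (0.1 mg/mL) on SPA beads (1 mg/mL). Buffer: 25 mM HEPES, 10 mM MgCl2, 5 mM MnCl2, 0.1% BSA, pH 7.4. Incubation 2–4 h at room temperature, scintillation count. Ki by non-linear regression; mean ± range of two determinations, each in quadruplicate.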

Row | Activity [3] [%] | Activity [4] | Ki [5] [nM] | SMILES | inhibition at […] [1] [%] | inhibition at 5 ug/mL [2] [%]
1 |  |  |  | N#Cc1cccc([C@]23CC[C@@H](N(CC4CCN(C5CCOCC5)CC4)C(=O)Nc4ccc(F)c(Cl)c4)CC2C3)c1 (some centres undefined) | 75 | 91
2 | 81 | 66% | 12 | CC(C)N(CCF)CCN(C(=O)Nc1ccc(F)c(Cl)c1)[C@@H]1CC[C@]2(c3cccc(C#N)c3)CC2C1 (some centres undefined) |  | 50
3 | 84 | 97% | 4.2 | N#Cc1ccc(C2=CCC(N(CCN3CCCC3)C(=O)Nc3ccc(F)c(Cl)c3)CC2)s1 (centres undefined) |  | 74
4 |  |  | 31 | CC(=O)NCc1cccc([C@]23CC[C@@H](N(CCN(C(C)C)C(C)C)C(=O)Nc4ccc(F)c(Cl)c4)CC2C3)c1 (some centres undefined) | 62 | 78
5 | 73 | 38% | 8.7 | CC(C)N(CCO)CCN(C(=O)Nc1ccc(F)c(Cl)c1)[C@@H]1CC[C@]2(c3cccc(C#N)c3)CC2C1 (some centres undefined) |  | 88
6 |  |  | 80 | CS(=O)(=O)N1CCC(CCN(C(=O)Nc2ccc(F)c(C(F)(F)F)c2)[C@@H]2CC[C@]3(c4cccc(C#N)c4)CC3C2)CC1 (some centres undefined) | 18 | 20
7 | 78 | inactive |  | N#Cc1cccc([C@]23CC[C@@H](N(CCN4CCC[C@H]4CO)C(=O)Nc4ccc(F)c(Cl)c4)CC2C3)c1 (some centres undefined) |  | 75
8 | 99 | 97% | 10 | CC(C)N(CCF)CCN(C(=O)Nc1cc(Cl)nc(Cl)c1)[C@@H]1CC[C@]2(c3cccc(C#N)c3)CC2C1 (some centres undefined) |  | 50
9 |  |  | 211 | CS(=O)(=O)N1CCCC(CN(C(=O)Nc2ccc(F)c(Cl)c2)[C@@H]2CC[C@]3(c4cccc(C#N)c4)CC3C2)C1 (some centres undefined) | 3 | 9
10 | 49 | inactive |  | N#Cc1cccc([C@]23CC[C@@H](N(CCN4CC[C@@H](O)C4)C(=O)Nc4ccc(F)c(Cl)c4)CC2C3)c1 (some centres undefined) |  | 80
11 | 77 | 57% | 8.2 | NCc1ccc(C2=CCC(N(CCN3CCCC3)C(=O)Nc3ccc(F)c(Cl)c3)CC2)s1 (centres undefined) |  | 26
12 |  |  | 21 | CCS(=O)(=O)N1CCC(CN(C(=O)Nc2ccc(F)c(F)c2)[C@@H]2CC[C@]3(c4cccc(C#N)c4)CC3C2)CC1 (some centres undefined) | 25 | 59
13 |  |  | 51 | O=Cc1ccc(C2=CCC(N(CCN3CCCC3)C(=O)Nc3ccc(F)c(Cl)c3)CC2)o1 (centres undefined) |  | 47
14 |  |  | 9.7 | CS(=O)(=O)N1CCC(CN(C(=O)Nc2cccc(F)c2)[C@@H]2CC[C@]3(c4cccc(C#N)c4)CC3C2)CC1 (some centres undefined) | 25 | 47
15 | 26 |  | 15 | CN(C)Cc1cccc([C@]23CC[C@@H](N(CC4CCN(S(C)(=O)=O)CC4)C(=O)Nc4ccc(F)c(Cl)c4)CC2C3)c1 (some centres undefined) | 7 | 8
16 | 16 |  | 30 | O=C(Nc1ccc(F)c(Cl)c1)N(CCN1CCCC1)C1CC=C(c2cccnc2)CC1 (centres undefined) |  | 
17 |  |  | 13 | CC(C)N(CCN(C(=O)Nc1ccc(F)c(Cl)c1)[C@@H]1CC[C@]2(c3cccc(CN(C)C)c3)CC2C1)C(C)C (some centres undefined) | -1 | 5
18 |  |  | 559 | CS(=O)(=O)N1CCC[C@H]1CN(C(=O)Nc1ccc(F)c(Cl)c1)[C@@H]1CC[C@]2(c3cccc(C#N)c3)CC2C1 (some centres undefined) | 32 | 13
19 |  |  | 2.4 | CC(C)N(CCN(C(=O)Nc1cc(Cl)nc(Cl)c1)[C@@H]1CC[C@]2(c3cccc(C#N)c3)CC2C1)C(C)C (stereo in doubt; 13) [listing 1 of 2 here] |  | 59
20 | 1 |  | 8.9 | CS(=O)(=O)N1CCC(CN(C(=O)Nc2cc(Cl)nc(Cl)c2)[C@@H]2CC[C@]3(c4cccc(CN5CC[C@H](O)C5)c4)CC3C2)CC1 (some centres undefined) | -7 | 0
21 |  |  | 142 | CC(C)N(CCN(C(=O)Nc1ccc(F)c(Cl)c1)[C@@H]1CC[C@]2(c3cccc(C(N)=O)c3)CC2C1)C(C)C (some centres undefined) | 21 | 44
22 |  |  | 312 | CC(=O)N1CCC(CN(C(=O)Nc2ccc(F)c(Cl)c2)[C@@H]2CC[C@]3(c4cccc(C#N)c4)CC3C2)CC1 (some centres undefined) | 32 | 37
23 |  |  | 18 | CC(C)N(CCN(C(=O)Nc1ccc(F)c(Cl)c1)[C@@H]1CC[C@]2(c3cccc(CNS(C)(=O)=O)c3)CC2C1)C(C)C (some centres undefined) | 17 | 46
24 |  |  | 48 | CC(C)N(CCN(C(=O)Nc1ccc(F)c(Cl)c1)[C@@H]1CC[C@]2(c3cccc(CO)c3)CC2C1)C(C)C (some centres undefined) | 43 | 67
25 |  |  | 181 | CNC(=O)N1CCC(CN(C(=O)Nc2ccc(F)c(C(F)(F)F)c2)[C@@H]2CC[C@]3(c4cccc(C#N)c4)CC3C2)CC1 (some centres undefined) | 14 | 18

Row | Activity [3] [%] | Activity [4] | Ki [5] [nM] | SMILES | inhibition at […] [1] [%] | inhibition at 5 ug/mL [2] [%]
26 |  |  | 295 | CS(=O)(=O)N1CCCCC1CN(C(=O)Nc1ccc(F)c(Cl)c1)[C@@H]1CC[C@]2(c3cccc(C#N)c3)CC2C1 (some centres undefined) | 31 | 3
27 | 0 |  | 2.4 | CS(=O)(=O)N1CCC(CN(C(=O)Nc2cc(Cl)nc(Cl)c2)[C@@H]2CC[C@]3(c4cccc(CN)c4)CC3C2)CC1 (some centres undefined) | -1 | 3
28 |  |  | 26 | CS(=O)(=O)N1CCC(CN(C(=O)Nc2ccc(F)c(C(F)(F)F)c2)[C@@H]2CC[C@]3(c4cccc(C#N)c4)CC3C2)CC1 (some centres undefined) | -1 | -1
29 |  |  | 85 | Cc1ccc(C2=CCC(N(CCN3CCCC3)C(=O)Nc3ccc(F)c(Cl)c3)CC2)s1 (centres undefined) |  | 12
30 | 0 |  | 9.9 | CS(=O)(=O)N1CCC(CN(C(=O)Nc2ccc(F)c(Cl)c2)[C@@H]2CC[C@]3(c4cccc(CN)c4)CC3C2)CC1 (some centres undefined) | 8 | 14
31 | 37 |  | 17 | NCc1cnc(C2=CCC(N(CCN3CCCC3)C(=O)Nc3ccc(F)c(Cl)c3)CC2)s1 (centres undefined) |  | 14
32 |  |  | 5.4 | CS(=O)(=O)N1CCC(CN(C(=O)Nc2ccc(F)c(F)c2)[C@@H]2CC[C@]3(c4cccc(C#N)c4)CC3C2)CC1 (some centres undefined) | 15 | 34
33 |  |  | 92 | CC(C)N(CCN(C(=O)Nc1ccc(F)c(F)c1)[C@@H]1CC[C@]2(c3ccccc3)CC2C1)C(C)C (some centres undefined) |  | 
34 |  |  | 46 | CCN(CC)Cc1cccc([C@]23CC[C@@H](N(CCN(C(C)C)C(C)C)C(=O)Nc4ccc(F)c(Cl)c4)CC2C3)c1 (some centres undefined) | 15 | 30
35 |  |  | 57 | N#Cc1ncc(C2=CCC(N(CCN3CCCC3)C(=O)Nc3ccc(F)c(Cl)c3)CC2)s1 (centres undefined) |  | 
36 |  |  | 7.6 | CC(C)N(CCN(C(=O)Nc1cccc(C#N)c1)[C@@H]1CC[C@]2(c3cccc(C#N)c3)CC2C1)C(C)C (some centres undefined) |  | 
37 |  |  | 6 | CC(C)N(CCN(C(=O)Nc1cccc(Cl)c1)[C@@H]1CC[C@]2(c3cccc(C#N)c3)CC2C1)C(C)C (some centres undefined) |  | 
38 | 99 | 58% |  | CC(C)N(CCN(C(=O)Nc1cc(Cl)nc(Cl)c1)[C@@H]1CC[C@]2(c3cccc(C#N)c3)CC2C1)C(C)C (stereo in doubt; 13) [listing 2 of 2 here] |  | 
39 |  |  | 54 | CC(C)N(CCN(C(=O)Nc1ccc(F)c(Cl)c1)[C@@H]1CC[C@]2(c3cccc(CN4CCN(C)CC4)c3)CC2C1)C(C)C (some centres undefined) | 10 | 13
40 |  |  | 2.3 | CC(C)N(CCN(C(=O)Nc1ccc(F)c(Cl)c1)[C@@H]1CC[C@]2(c3cccc(CN)c3)CC2C1)C(C)C (some centres undefined) | 22 | 32
41 |  |  | 15 | N#Cc1cccc([C@]23CC[C@@H](N(CCN4CCCC(CO)C4)C(=O)Nc4ccc(F)c(Cl)c4)CC2C3)c1 (some centres undefined) |  | 
42 |  |  | 21 | CC(C)N(CCN(C(=O)Nc1ccc(F)c(Cl)c1)[C@@H]1CC[C@]2(c3cccc(CN4CC[C@H](O)C4)c3)CC2C1)C(C)C (some centres undefined) | -4 | -1
43 |  |  | 92 | N#Cc1cccc(NC(=O)N(CCN2CC[C@@H](O)C2)[C@@H]2CC[C@]3(c4cccc(C#N)c4)CC3C2)c1 (some centres undefined) |  | 
44 |  |  |  | COC(=O)c1cccc([C@]23CC[C@@H](N(CCN(C(C)C)C(C)C)C(=O)Nc4ccc(F)c(F)c4)CC2C3)c1 (some centres undefined) | 57 | 85
45 |  |  | 147 | O=C(Nc1ccc(F)c(Cl)c1)N(CCN1CCCC1)C1CC=C(c2cncnc2)CC1 (centres undefined) |  | 85
46 |  |  | 1970 | O=C(Nc1ccc(F)c(Cl)c1)N(CCN1CCCC1)C1CC=C(c2ccc[nH]2)CC1 (centres undefined) |  | 
47 |  |  | 20 | N#Cc1cccc([C@]23CC[C@@H](N(CCN4CC[C@@H](O)C4)C(=O)Nc4ccc(F)c(F)c4)CC2C3)c1 (some centres undefined) |  | 
48 | 0 |  | 3.3 | CN(C)Cc1cccc([C@]23CC[C@@H](N(CC4CCN(S(C)(=O)=O)CC4)C(=O)Nc4cc(Cl)nc(Cl)c4)CC2C3)c1 (some centres undefined) | 8 | 7
49 |  |  | 7.2 | CS(=O)(=O)N1CCC(CN(C(=O)Nc2ccc(F)c(Cl)c2)[C@@H]2CC[C@]3(c4cccc(C#N)c4)CC3C2)CC1 (some centres undefined) | 6 | 24
50 |  |  | 27 | N#Cc1cccc([C@]23CC[C@@H](N(CCN4CC[C@@H](O)C4)C(=O)Nc4cccc(Cl)c4)CC2C3)c1 (some centres undefined) |  | 
